# Source: ChEMBL document CHEMBL1149450, “Synthesis and cytotoxic evaluation of new derivatives of the marine alkaloid variolin B” (2006)
# What was measured:
# Type in all cases: functional
# SK-OV-3 = assay: Inhibition of growth against SKOV3 cells after 72 hrs exposure; settings: Homo sapiens, SK-OV-3, 72 h
# Outline: (§1)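 Human tumour cells seeded at 5 × 10^3 per well in RPMI and allowed to attach for 18 h in drug-free medium. Compounds added in DMSO:H2O (3:7) for 72 h of continuous exposure. Cells fixed with cold TCA (60 min, 4 °C), stained with 0.4% SRB in 1% acetic acid (10 min, RT), and bound dye solubilised in Tris. OD read at 490 nm. GI50 calculated from 100 × [(T − T0)/(C − T0)] = 50, using control, test and time-zero ODs.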
# IGROV-1 [1] = assay: Inhibition of growth against IGROV cells after 72 hrs exposure; settings: Homo sapiens, IGROV-1, 72 h; outline: as §1
# HMEC = assay: Inhibition of growth against HMEC1 cells after 72 hrs exposure; settings: Homo sapiens; outline: as §1
# PANC-1 = assay: Inhibition of growth against PANC1 cells after 72 hrs exposure; settings: Homo sapiens, PANC-1, 72 h; outline: as §1
# IGROV-1 [2] = assay: Inhibition of growth against IGROV-ET cells after 72 hrs exposure; settings: Homo sapiens, IGROV-1, 72 h; outline: as §1
# SK-MEL-28 = assay: Inhibition of growth against MEL28 cells after 72 hrs exposure; settings: Homo sapiens, SK-MEL-28, 72 h; outline: as §1
# LNCaP = assay: Inhibition of growth against LnCAP cells after 72 hrs exposure; settings: Homo sapiens; outline: as §1
# LoVo [3] = assay: Inhibition of growth against LoVo cells after 72 hrs exposure; settings: Homo sapiens; outline: as §1
# LoVo [4] = assay: Inhibition of growth against LoVo-Dox cells after 72 hrs exposure; settings: Homo sapiens; outline: as §1
# A549 = assay: Inhibition of growth against A549 cells after 72 hrs exposure; settings: Homo sapiens, A549, 72 h; outline: as §1
# K562 = assay: Inhibition of growth against K562 cells after 72 hrs exposure; settings: Homo sapiens, K562, 72 h; outline: as §1
# SK-BR-3 = assay: Inhibition of growth against SKBR3 cells after 72 hrs exposure; settings: Homo sapiens, SK-BR-3, 72 h; outline: as §1
# HT-29 = assay: Inhibition of growth against HT29 cells after 72 hrs exposure; settings: Homo sapiens, HT-29, 72 h; outline: as §1
# DU-145 = assay: Inhibition of growth against DU145 cells after 72 hrs exposure; settings: Homo sapiens, DU-145, 72 h; outline: as §1
# HeLa [5] = assay: Inhibition of growth against HeLa cells after 72 hrs exposure; settings: Homo sapiens; outline: as §1
# HeLa [6] = assay: Inhibition of growth against HeLa-Apl cells after 72 hrs exposure; settings: Homo sapiens; outline: as §1
GI50 (SK-OV-3),GI50 (PANC-1),GI50 (SK-MEL-28),GI50 (LNCaP),GI50 (LoVo [3]),GI50 (LoVo [4]),GI50 (A549),GI50 (K562),GI50 (SK-BR-3),GI50 (HT-29),GI50 (DU-145),GI50 (HeLa [5]),GI50 (HeLa [6]),SMILES,GI50 (IGROV-1 [1]),GI50 (HMEC),GI50 (IGROV-1 [2])
0.72 µM,3.97 µM,4.42 µM,2.37 µM,3.62 µM,3.46 µM,3.38 µM,3.36 µM,2.13 µM,3.44 µM,2.38 µM,,,COc1ccnc2c1c(-c1ccnc(N)n1)c1cc(C(=O)NCCN(C)C)nc(NCc3ccccc3)n12,2.8 µM,0.46 µM,2.05 µM
19 µM,26.1 µM,24.4 µM,12.9 µM,8.74 µM,6.76 µM,14.1 µM,26.1 µM,13.1 µM,25.1 µM,26.1 µM,,,Nc1nccc(-c2cc3cc4c(O)ccnc4n3c(NCc3ccccc3)n2)n1,4.46 µM,6.31 µM,12.9 µM
,21.8 µM,3.41 µM,5.28 µM,34.1 µM,34.1 µM,34.1 µM,9.24 µM,31.9 µM,34.1 µM,34.1 µM,6.14 µM,8.86 µM,Nc1nccc(-c2cc3cc4c(O)ccnc4n3c(N)n2)n1 [7-ISOVARIOLIN B],27.9 µM,,31.9 µM
,17.7 µM,4.12 µM,9.13 µM,13.6 µM,3.05 µM,18.7 µM,4.78 µM,2.79 µM,18.7 µM,4.74 µM,4.52 µM,3.88 µM,CN(C)Cc1cnc2c(c1O)c(-c1ccnc(N)n1)c1cc(-c3ccnc(N)n3)nc(NCc3ccccc3)n12,4.03 µM,,3.56 µM
,26.9 µM,26.9 µM,26.9 µM,26.9 µM,26.9 µM,26.9 µM,26.9 µM,14.8 µM,26.9 µM,26.9 µM,26.9 µM,26.9 µM,Nc1nccc(-c2cc3c(-c4ccnc(N)n4)c4c(O)ccnc4n3c(N)n2)n1,26.9 µM,,26.9 µM
1.21 µM,1.68 µM,1.2 µM,0.05 µM,0.8 µM,1.02 µM,0.98 µM,1.55 µM,0.85 µM,2.85 µM,0.89 µM,,,Nc1nccc(-c2c3c(O)ccnc3n3c(N)nccc23)n1 [VARIOLIN B],1.14 µM,0.27 µM,1.28 µM
25.2 µM,25.2 µM,25.2 µM,16 µM,14.4 µM,11 µM,25.2 µM,25.2 µM,25.2 µM,25.2 µM,25.2 µM,,,COc1ccnc2c1cc1cc(-c3ccnc(N)n3)nc(NCc3ccccc3)n12,15.1 µM,15 µM,25.2 µM
,19.9 µM,21 µM,18.6 µM,21 µM,21 µM,21 µM,21 µM,8.24 µM,21 µM,21 µM,3.03 µM,3.68 µM,COc1ccnc2c1c(-c1ccnc(N)n1)c1cc(-c3ccnc(N)n3)nc(NCc3ccccc3)n12,21 µM,,21 µM
21.7 µM,21.7 µM,21.7 µM,21.7 µM,21.7 µM,21.7 µM,21.7 µM,21.7 µM,21.7 µM,21.7 µM,21.7 µM,,,Nc1nccc(-c2cc3c(-c4ccnc(N)n4)c4c(O)ccnc4n3c(NCc3ccccc3)n2)n1,21.7 µM,21.7 µM,9.9 µM
